Laboratory results as given in ChEMBL document CHEMBL1156780, “6-(Het)aryl-7-deazapurine ribonucleosides as novel potent cytostatic agents” (J Med Chem, 2010).

Assays:
[1] = system: CCRF-CEM; experiment: Inhibition of DNA synthesis in human CCRF-CEM assessed as assessed as BrdU incorporation at 1 x GIC50 after 24 by flow cytometry; assay type: functional; design: scale not given: the % may be the effect or the level left
Method in brief: (§1)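 Culture as for cell cycle work (CCRF-CEM, 24 h, 1× or 5× GIC₅₀). Pulse with 10 μM BrdU for 30 min before harvest. Fixed in 70% ethanol, DNA denatured in 2 M HCl, neutralized with 0.1 M borax. Stained with anti-BrdU and FITC secondary, plus PI 0.1 mg/mL and RNase A. BrdU+ cells counted by flow cytometry.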

[2] = system: BT-549; experiment: Cytotoxicity against human BT549 cells after 5 days by SRB assay; assay type: functional; settings: BT-549, 120 h
Method in brief: (§2)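 Cells seeded in RPMI (colon, breast, lung lines), MEM (Du145) or F12K (PC3) with 10% FBS, 37 °C overnight. Day-zero plates fixed with cold 10% TCA. Compounds added as 5-fold serial dilutions for 5 days. Fixed, stained with 0.057% SRB in 1% acetic acid, dye solubilized in 10 mM Tris pH 10.5, A500 read. Growth % corrected for day-0 OD; GIC₅₀ from sigmoidal fit.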

[3] = system: HCT-116; experiment: Cytostatic activity against human HCT116 cells after 5 days by SRB assay; assay type: functional; settings: HCT-116, 120 h; method in brief: as §2
[4] = system: DU-145; experiment: Cytostatic activity against human DU145 cells after 5 days by SRB assay; assay type: functional; settings: DU-145, 120 h; method in brief: as §2
[5] = system: HL-60; experiment: Cytotoxicity against human HL60 cells after 3 days by XTT assay; assay type: functional, cell-based; settings: HL-60, 72 h
Method in brief: (§3)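 Cell viability of CCRF-CEM, HL60 and HeLa cells measured by XTT assay after 72 h incubation with compounds. IC₅₀ taken as mean of 2–4 independent experiments.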

[6] = system: HCT-15; experiment: Cytotoxicity against human HCT15 cells after 5 days by SRB assay; assay type: functional; settings: HCT-15, 120 h; method in brief: as §2
[7] = system: CCRF-CEM; experiment: Cell cycle arrest in human CCRF-CEM assessed as accumulation at S phase at 5 x GIC50 after 24 hrs by flow cytometry; assay type: functional
Method in brief: (§4)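 Subconfluent CCRF-CEM (5 × 10⁵ cells/mL, RPMI 1640 + 10% FCS, 37 °C CO₂) exposed 24 h at 1× or 5× GIC₅₀, vehicle controls alongside. Cells fixed overnight in 70% ethanol at -20 °C, hypotonic citrate wash, RNase 50 μg/mL, propidium iodide stain, 488 nm flow cytometry. Sub-G1 = particles with PI content below G0/G1 cells. Reported as % of total cells.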

[8] = system: CCRF-CEM; experiment: Inhibition of DNA synthesis in human CCRF-CEM assessed as assessed as BrdU incorporation at 5 x GIC50 after 24 by flow cytometry; assay type: functional; design: scale not given: the % may be the effect or the level left; method in brief: as §1
[9] = system: CCRF-CEM; experiment: Cell cycle arrest in human CCRF-CEM assessed as accumulation at G2/M phase at 1 x GIC50 after 24 hrs by flow cytometry; assay type: functional; method in brief: as §4
[10] = system: PC-3; experiment: Cytotoxicity against human PC3 cells after 5 days by SRB assay; assay type: functional; settings: PC-3, 120 h; method in brief: as §2
[11] = system: CCRF-CEM; experiment: Cell cycle arrest in human CCRF-CEM assessed as accumulation at G1 phase at 1 x GIC50 after 24 hrs by flow cytometry; assay type: functional; method in brief: as §4
[12] = system: CCRF-CEM; experiment: Inhibition of RNA synthesis in human CCRF-CEM assessed as assessed as BrdU incorporation at 1 x GIC50 after 24 by flow cytometry; assay type: functional; design: scale not given: the % may be the effect or the level left
Method in brief: (§5)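 CCRF-CEM culture as for cell cycle (24 h, 1× or 5× GIC₅₀). Cells pulsed 30 min with 1 mM bromouridine before harvest. Fixed in 1% paraformaldehyde/0.05% NP-40. Stained with anti-BrdU antibody cross-reacting with BrU, then FITC secondary, PI and RNase A. BrU+ cells quantified by 488 nm flow cytometry.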

[13] = system: CCRF-CEM; experiment: Antimitotic activity in human CCRF-CEM cells assessed as decrease in mitotic histone H3 at 5 x GIC50; assay type: functional; design: scale not given: the % may be the effect or the level left
Method in brief: (§6)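 CCRF-CEM cells seeded subconfluent at 5 × 10⁵ cells/mL in RPMI 1640 with 10% FCS, 10 mM glutamine, penicillin/streptomycin, 37 °C humidified CO₂. Exposed 24 h at 1× or 5× GIC₅₀; vehicle controls harvested at 24 h. Ethanol-fixed cells labelled with anti-phospho-histone H3 Ser10 and mitotic cells counted by flow cytometry as % of total population.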

[14] = system: NCI-H23; experiment: Cytotoxicity against human NCI-H23 cells after 5 days by SRB assay; assay type: functional; settings: NCI-H23, 120 h; method in brief: as §2
[15] = Cytotoxicity against human HeLaS3 cells after 3 days by XTT assay; assay type: functional, cell-based; settings: HeLa S3, 72 h
[16] = system: CCRF-CEM; experiment: Cytotoxicity against human CCRF-CEM cells after 3 days by XTT assay; assay type: functional, cell-based; settings: 72 h; method in brief: as §3
[17] = system: CCRF-CEM; experiment: Antimitotic activity in human CCRF-CEM cells assessed as decrease in mitotic histone H3 at 1 x GIC50; assay type: functional; design: scale not given: the % may be the effect or the level left; method in brief: as §6
[18] = system: CCRF-CEM; experiment: Cell cycle arrest in human CCRF-CEM assessed as accumulation at subG1 phase at 1 x GIC50 after 24 hrs by flow cytometry; assay type: functional; method in brief: as §4
[19] = system: CCRF-CEM; experiment: Cell cycle arrest in human CCRF-CEM assessed as accumulation at S phase at 1 x GIC50 after 24 hrs by flow cytometry; assay type: functional; method in brief: as §4
[20] = system: CCRF-CEM; experiment: Cell cycle arrest in human CCRF-CEM assessed as accumulation at G1 phase at 5 x GIC50 after 24 hrs by flow cytometry; assay type: functional; method in brief: as §4
[21] = system: CCRF-CEM; experiment: Cell cycle arrest in human CCRF-CEM assessed as accumulation at subG1 phase at 5 x GIC50 after 24 hrs by flow cytometry; assay type: functional; method in brief: as §4
[22] = system: CCRF-CEM; experiment: Inhibition of RNA synthesis in human CCRF-CEM assessed as assessed as BrdU incorporation at 5 x GIC50 after 24 by flow cytometry; assay type: functional; design: scale not given: the % may be the effect or the level left; method in brief: as §5
[23] = system: CCRF-CEM; experiment: Cell cycle arrest in human CCRF-CEM assessed as accumulation at G2/M phase at 5 x GIC50 after 24 hrs by flow cytometry; assay type: functional; method in brief: as §4
[24] = system: A549; experiment: Cytostatic activity against human A549 cells after 5 days by SRB assay; assay type: functional; settings: A549, 120 h; method in brief: as §2
[25] = Cytostatic activity against human Hs578 cells after 5 days by SRB assay; assay type: functional; settings: Hs578, 120 h; method in brief: as §2
[26] = system: CCRF-CEM; experiment: Inhibition of DNA synthesis in human CCRF-CEM assessed as assessed as BrdU incorporation after 24 by flow cytometry; assay type: functional
[27] = system: CCRF-CEM; experiment: Inhibition of RNA synthesis in human CCRF-CEM assessed as assessed as BrdU incorporation after 24 by flow cytometry; assay type: functional

SMILES | Activity [1] [%] | GI50 [2] [nM] | GI50 [3] [nM] | GI50 [4] [nM] | GI50 [6] [nM] | Activity [7] [%] | Activity [8] [%] | Activity [9] [%] | GI50 [10] [nM] | Activity [11] [%] | Activity [12] [%] | Activity [13] [%] | GI50 [14] [nM] | Activity [17] [%] | Activity [18] [%] | Activity [19] [%] | Activity [20] [%] | Activity [21] [%] | Activity [22] [%] | Activity [23] [%] | further results
OC[C@H]1O[C@@H](n2cc(F)c3c(-c4cccs4)ncnc32)[C@H](O)[C@@H]1O | 56.2 | 81 | 9 | 9 | 18 | 50.5 | 47 | 9.3 | 90 | 43.9 | 28.4 | 0.47 | 1500 | 0.85 | 17.1 | 46.7 | 40.4 | 43.4 | 5.7 | 9.1 | IC50 [5]: 4300 nM; IC50 [15]: 4300 nM; IC50 [16]: 270 nM; GI50 [24]: 61 nM; GI50 [25]: 130 nM
OC[C@H]1O[C@@H](n2ccc3c(-c4ccoc4)ncnc32)[C@H](O)[C@@H]1O | 44.6 | 35 | 92 | 36 | 86 | 39.7 | 28.9 | 7.1 | 96 | 55.6 | 14 | 0.39 | 280 | 0.84 | 39.8 | 37.3 | 54.4 | 61.2 | 7.2 | 5.9 | IC50 [5]: 1500 nM; IC50 [15]: 4600 nM; IC50 [16]: 1900 nM; GI50 [24]: 73 nM; GI50 [25]: 260 nM
OC[C@H]1O[C@@H](n2cc(F)c3c(-c4ccco4)ncnc32)[C@H](O)[C@@H]1O | – | 110 | 39 | 5 | 57 | – | – | – | 75 | – | – | – | 4300 | – | – | – | – | – | – | – | IC50 [5]: 1200 nM; IC50 [15]: 8000 nM; IC50 [16]: 1400 nM; GI50 [24]: 110 nM; GI50 [25]: 180 nM
OC[C@H]1O[C@@H](n2ccc3c(-c4cccs4)ncnc32)[C@H](O)[C@@H]1O | 55.5 | 23 | 49 | 9 | 78 | 47 | 38.3 | 12.2 | 33 | 45.5 | 28.5 | 0.44 | 430 | 0.87 | 13.7 | 42.2 | 47 | 55 | 3.5 | 6 | IC50 [5]: 1200 nM; IC50 [15]: 8800 nM; IC50 [16]: 290 nM; GI50 [24]: 45 nM; GI50 [25]: 100 nM
Nc1nc(Cl)nc2c1ncn2[C@H]1C[C@H](O)[C@@H](CO)O1 [CLADRIBINE] | 32.1 | – | – | – | – | 30.8 | 13 | 1.9 | – | 73.2 | 46.2 | 0.44 | – | 0.85 | 48 | 24.9 | 61.6 | 61.5 | 41.3 | 7.6 | inhibition (INH) [26]: 9.54%; inhibition (INH) [27]: 44.77%
Nc1nc(Cl)nc2c1ncn2[C@@H]1O[C@H](CO)[C@@H](O)[C@@H]1F [CLOFARABINE] | – | 65 | – | – | 180 | – | – | – | 63 | – | – | – | 40 | – | – | – | – | – | – | – | –
Nc1ccn([C@@H]2O[C@H](CO)[C@@H](O)C2(F)F)c(=O)n1 [GEMCITABINE] | 56.7 | 4 | – | – | 3 | 30.5 | 9.5 | 0.6 | 6 | 27.1 | 54.7 | 0.53 | 2 | 0.78 | 24.1 | 72.3 | 67.1 | 54 | 44.8 | 2.3 | –
